# The source made the active and inactive calls. The rule behind the calls is not given here.
# Assays:
# [1] = system: Staphylococcus epidermidis; assay: Bactericidal activity against Staphylococcus epidermidis INCQS 00016 ATCC 12228 at 256 ug/ml incubated for 24 hrs followed by transfer of microbial suspension to agar plates and measured after 24 hrs post transfer by resazurin dye-based colorimetric analysis; format: functional, organism-based; settings: ATCC 12228 INCQS 00016
# Summary of the method: (§1)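 For MBC, 10 µL from each clear MIC well was plated on agar and incubated 24 h at 37°C. MBC is the minimum concentration inhibiting 99.9% of growth. […] Triplicate.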
# Escherichia coli [2] = assay: Antimicrobial activity against Escherichia coli INCQS 00033 ATCC 25922 assessed as zone of inhibition at 5 mg/ml after 18 to 24 hrs by disc diffusion method; format: functional; settings: ATCC 25922 INCQS 00033, read-out: IZ
# Escherichia coli [3] = assay: Ratio of MBC99.9 to MIC for Escherichia coli INCQS 00033 ATCC 25922; format: functional, ATCC 25922 INCQS 00033
# Summary of the method: (§2)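 MBC/MIC ratio from the 24 h, 37°C microdilution MIC and the agar-plating MBC (99.9% growth inhibition). A ratio ≤2 was classed as bactericidal and ≥4 as bacteriostatic.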
# Staphylococcus aureus [4] = assay: Antimicrobial activity against methicillin-resistant Staphylococcus aureus BMB9393 assessed as zone of inhibition at 5 mg/ml after 18 to 24 hrs by disc diffusion method; format: functional; settings: read-out: IZ
# Enterococcus faecalis = assay: Antimicrobial activity against Enterococcus faecalis INCQS 00234 ATCC 29212 assessed as zone of inhibition at 5 mg/ml after 18 to 24 hrs by disc diffusion method; format: functional; settings: ATCC 29212 INCQS 00234, read-out: IZ
# Staphylococcus aureus [5] = assay: Bactericidal activity against methicillin-resistant Staphylococcus aureus BMB9393 at 256 ug/ml incubated for 24 hrs followed by transfer of microbial suspension to agar plates and measured after 24 hrs post transfer by resazurin dye-based colorimetric analysis; format: functional, organism-based
# Summary of the method: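 From MIC wells with no visible growth, 10 µL is transferred to agar plates and incubated 24 h at 37°C. MBC is the minimum concentration inhibiting 99.9% of growth. […] Triplicate.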
# [6] = system: Staphylococcus epidermidis; assay: Antimicrobial activity against Staphylococcus epidermidis INCQS 00016 ATCC 12228 at 256 ug/ml after 24 hrs by microdilution assay; format: functional, organism-based; settings: ATCC 12228 INCQS 00016
# Staphylococcus aureus [7] = assay: Antimicrobial activity against methicillin-resistant Staphylococcus aureus BMB9393 at 256 ug/ml after 24 hrs by microdilution assay; format: functional, organism-based
# [8] = system: Staphylococcus epidermidis; assay: Antimicrobial activity against Staphylococcus epidermidis INCQS 00016 ATCC 12228 assessed as zone of inhibition at 5 mg/ml after 18 to 24 hrs by disc diffusion method; format: functional; settings: ATCC 12228 INCQS 00016, read-out: IZ
# Pseudomonas aeruginosa [9] = assay: Antimicrobial activity against Pseudomonas aeruginosa INCQS 00099 ATCC 27853 after 24 hrs by microdilution assay; format: functional; settings: INCQS 00099 ATCC 27853, 24 h
# Staphylococcus aureus [10] = assay: Bactericidal activity against Staphylococcus aureus INCQS 00015 ATCC 25923 at 256 ug/ml incubated for 24 hrs followed by transfer of microbial suspension to agar plates and measured after 24 hrs post transfer by resazurin dye-based colorimetric analysis; format: functional, organism-based; summary of the method: as §1
# Klebsiella pneumoniae = assay: Antimicrobial activity against Klebsiella pneumoniae INCQS 00083 ATCC 4352 assessed as zone of inhibition at 5 mg/ml after 18 to 24 hrs by disc diffusion method; format: functional; settings: read-out: IZ
# Escherichia coli [11] = assay: Bactericidal activity against Escherichia coli INCQS 00033 ATCC 25922 incubated for 24 hrs followed by transfer of microbial suspension to agar plates and measured after 24 hrs post transfer by resazurin dye-based colorimetric analysis; format: functional; settings: ATCC 25922 INCQS 00033, 24 h, read-out: MBC99.9; summary of the method: as §1
# Proteus mirabilis = assay: Antimicrobial activity against Proteus mirabilis INCQS 00095 ATCC 15290 assessed as zone of inhibition at 5 mg/ml after 18 to 24 hrs by disc diffusion method; format: functional; settings: read-out: IZ
# Staphylococcus simulans [12] = assay: Antimicrobial activity against Staphylococcus simulans INCQS 00254 ATCC 27851 assessed as zone of inhibition at 5 mg/ml after 18 to 24 hrs by disc diffusion method; format: functional; settings: read-out: IZ
# Staphylococcus simulans [13] = assay: Bactericidal activity against Staphylococcus simulans INCQS 00254 ATCC 27851 at 256 ug/ml incubated for 24 hrs followed by transfer of microbial suspension to agar plates and measured after 24 hrs post transfer by resazurin dye-based colorimetric analysis; format: functional, organism-based; summary of the method: as §1
# Pseudomonas aeruginosa [14] = assay: Ratio of MBC99.9 to MIC for Pseudomonas aeruginosa INCQS 00099 ATCC 27853; format: functional; summary of the method: as §2
# Pseudomonas aeruginosa [15] = assay: Bactericidal activity against Pseudomonas aeruginosa INCQS 00099 ATCC 27853 incubated for 24 hrs followed by transfer of microbial suspension to agar plates and measured after 24 hrs post transfer by resazurin dye-based colorimetric analysis; format: functional; settings: INCQS 00099 ATCC 27853, 24 h, read-out: MBC99.9; summary of the method: as §1
# [16] = Hemolytic activity against human erythrocytes assessed as hemolysis at 200 ug/ml after 3 hrs by spectrophotometric analysis relative to control; format: ADME, cell-based, Erythrocyte; settings: read-out: Activity
# Summary of the method: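 Erythrocytes collected in citrate tubes, washed three times with PBS pH 7.4 by centrifugation and resuspended in PBS. Incubated with compounds at 200 µg/mL for 3 h at 37°C. Released hemoglobin was read in the supernatant at 545 nm against 1% Triton X-100 (complete lysis) and 1% DMSO (negative control). Below 10% hemolysis was taken as hemocompatible. Three independent experiments.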
# Staphylococcus aureus [17] = assay: Antimicrobial activity against Staphylococcus aureus INCQS 00015 ATCC 25923 assessed as zone of inhibition at 5 mg/ml after 18 to 24 hrs by disc diffusion method; format: functional; settings: read-out: IZ
# Escherichia coli [18] = assay: Antimicrobial activity against Escherichia coli INCQS 00033 ATCC 25922 after 24 hrs by microdilution assay; format: functional; settings: ATCC 25922 INCQS 00033, 24 h
# Pseudomonas aeruginosa [19] = assay: Antimicrobial activity against Pseudomonas aeruginosa INCQS 00099 ATCC 27853 assessed as zone of inhibition at 5 mg/ml after 18 to 24 hrs by disc diffusion method; format: functional; settings: read-out: IZ
# Staphylococcus simulans [20] = assay: Antimicrobial activity against Staphylococcus simulans INCQS 00254 ATCC 27851 at 256 ug/ml after 24 hrs by microdilution assay; format: functional, organism-based
# Staphylococcus aureus [21] = assay: Antimicrobial activity against Staphylococcus aureus INCQS 00015 ATCC 25923 at 256 ug/ml after 24 hrs by microdilution assay; format: functional, organism-based
SMILES,Activity [1],zone of inhibition at 5000 µg/mL (Escherichia coli [2]),Ratio (Escherichia coli [3]),zone of inhibition at 5000 µg/mL (Staphylococcus aureus [4]),zone of inhibition at 5000 µg/mL (Enterococcus faecalis),Activity (Staphylococcus aureus [5]),Activity [6],Activity (Staphylococcus aureus [7]),zone of inhibition at 5000 µg/mL [8],MIC (Pseudomonas aeruginosa [9]),Activity (Staphylococcus aureus [10]),zone of inhibition at 5000 µg/mL (Klebsiella pneumoniae),MBC (Escherichia coli [11]),zone of inhibition at 5000 µg/mL (Proteus mirabilis),zone of inhibition at 5000 µg/mL (Staphylococcus simulans [12]),Activity (Staphylococcus simulans [13]),MBC (Pseudomonas aeruginosa [15]),"hemolysis at 3 h, 200 ug/ml [16]",zone of inhibition at 5000 µg/mL (Staphylococcus aureus [17]),MIC (Escherichia coli [18]),also measured
CC1(C)O[C@H]2O[C@H](CNC3=C(Cl)C(=O)c4ccccc4C3=O)[C@H](O)[C@H]2O1,inactive,17 mm,1,0 mm,0 mm,inactive,inactive,inactive,15 mm,8 mg/L,inactive,0 mm,4 mg/L,0 mm,13 mm,inactive,8 mg/L,10.1 to 14.4%,14 mm,4 mg/L,Ratio (Pseudomonas aeruginosa [14]): 1; zone of inhibition at 5000 µg/mL (Pseudomonas aeruginosa [19]): 21 mm; Activity (Staphylococcus simulans [20]): inactive; Activity (Staphylococcus aureus [21]): inactive
CO[C@@H]1O[C@H](CNC2=C(Cl)C(=O)c3ccccc3C2=O)[C@H]2OC(C)(C)O[C@@H]12,inactive,10 mm,1,0 mm,0 mm,inactive,inactive,inactive,9 mm,32 mg/L,inactive,0 mm,8 mg/L,0 mm,7 mm,inactive,32 mg/L,< 10%,0 mm,8 mg/L,zone of inhibition at 5000 µg/mL (Pseudomonas aeruginosa [19]): 9 mm; Activity (Staphylococcus simulans [20]): inactive; Activity (Staphylococcus aureus [21]): inactive
CO[C@@H]1O[C@H](CNC2=C(Br)C(=O)c3ccccc3C2=O)[C@H]2OC(C)(C)O[C@@H]12,inactive,16 mm,1,0 mm,0 mm,inactive,inactive,inactive,10 mm,64 mg/L,inactive,0 mm,32 mg/L,0 mm,8 mm,inactive,34 mg/L,< 10%,8 mm,32 mg/L,Ratio (Pseudomonas aeruginosa [14]): 1; zone of inhibition at 5000 µg/mL (Pseudomonas aeruginosa [19]): 13 mm; Activity (Staphylococcus simulans [20]): inactive; Activity (Staphylococcus aureus [21]): inactive
COC(=O)c1c(C)nc(C)c2c1C(=O)C(Br)=C(NC[C@H]1O[C@@H](OC)[C@@H]3OC(C)(C)O[C@@H]31)C2=O,inactive,17 mm,1,12 mm,0 mm,inactive,inactive,inactive,11 mm,8 mg/L,inactive,0 mm,8 mg/L,0 mm,0 mm,inactive,8 mg/L,< 10%,13 mm,8 mg/L,Ratio (Pseudomonas aeruginosa [14]): 1; zone of inhibition at 5000 µg/mL (Pseudomonas aeruginosa [19]): 17 mm; Activity (Staphylococcus simulans [20]): inactive; Activity (Staphylococcus aureus [21]): inactive
CC1(C)O[C@H]2[C@@H](O1)[C@@H](CNC1=C(Cl)C(=O)c3ccccc3C1=O)O[C@@H]1OC(C)(C)O[C@@H]12,inactive,12 mm,1,0 mm,0 mm,inactive,inactive,inactive,8 mm,32 mg/L,inactive,0 mm,16 mg/L,0 mm,0 mm,inactive,32 mg/L,< 10%,9 mm,16 mg/L,Ratio (Pseudomonas aeruginosa [14]): 1; zone of inhibition at 5000 µg/mL (Pseudomonas aeruginosa [19]): 13 mm; Activity (Staphylococcus simulans [20]): inactive; Activity (Staphylococcus aureus [21]): inactive
CC1(C)O[C@H]2O[C@H](CNC3=C(Br)C(=O)c4ccccc4C3=O)[C@H](O)[C@H]2O1,inactive,12 mm,1,0 mm,0 mm,inactive,inactive,inactive,10 mm,16 mg/L,inactive,0 mm,16 mg/L,0 mm,9 mm,inactive,16 mg/L,< 10%,8 mm,16 mg/L,Ratio (Pseudomonas aeruginosa [14]): 1; zone of inhibition at 5000 µg/mL (Pseudomonas aeruginosa [19]): 16 mm; Activity (Staphylococcus simulans [20]): inactive; Activity (Staphylococcus aureus [21]): inactive

# Source: ChEMBL document CHEMBL4270541, “Synthesis and antimicrobial evaluation of amino sugar-based naphthoquinones and isoquinoline-5,8-diones and their halogenated compounds” (Eur J Med Chem, 2018)
